According to ChEMBL document CHEMBL1158460, “Heterobiaryl human immunodeficiency virus entry inhibitors” (J Med Chem, 2009):

Tests used:
[1] = tested on: Human immunodeficiency virus 1; assay: Antiviral activity against HIV1 expressed in 293T cells assessed as protection against viral M33 envelope infection in human U87 cells coexpressing CD4, CCR5 receptors after 72 hrs by luciferase reporter gene pseudoviral assay; assay type: functional, organism-based; details: Human immunodeficiency virus 1, HEK-293T
Summary of the method: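 Pseudovirions carry an R5-using envelope cloned from a primary virus isolate. Anti-HIV-1 activity was taken as the 50% inhibitory dose against these pseudovirions.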

[2] = Cytotoxicity against human U87 cells coexpressing CD4, CxCR4 receptors after 72 hrs; assay type: cell-based, U-87MG ATCC; details: U87 cells coexpressing CD4 and CXCR4 receptors
[3] = Inhibition of HIV1 3B recombinant gp120/sCD4 binding interaction by ELISA
Summary of the method: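 Competitive ELISA of soluble CD4 binding to gp120 from HIV IIIB. Bound CD4 was detected with an anti-CD4 monoclonal antibody, then a peroxidase-labelled anti-mouse antibody. The read-out was the 50% inhibitory dose.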

[4] = tested on: Human immunodeficiency virus; assay: Antiviral activity against HIV isolate 584.000 017 by replication assay; assay type: functional, organism-based; details: Human immunodeficiency virus 1, isolate 584.000 017
[5] = tested on: Human immunodeficiency virus; assay: Antiviral activity against HIV isolate 584.000 030 by replication assay; assay type: functional, organism-based; details: Human immunodeficiency virus 1, isolate 584.000 030
[6] = tested on: Human immunodeficiency virus; assay: Antiviral activity against HIV isolate 584.000 031 by replication assay; assay type: functional, organism-based; details: Human immunodeficiency virus 1, isolate 584.000 031
[7] = tested on: Human immunodeficiency virus; assay: Antiviral activity against HIV isolate 584.000 054 by replication assay; assay type: functional, organism-based; details: Human immunodeficiency virus 1, isolate 584.000 054
[8] = tested on: Human immunodeficiency virus; assay: Antiviral activity against HIV isolate 584.000 060 by replication assay; assay type: functional, organism-based; details: Human immunodeficiency virus 1, isolate 584.000 060
[9] = tested on: Human immunodeficiency virus; assay: Antiviral activity against HIV isolate 584.000 063 by replication assay; assay type: functional, organism-based; details: Human immunodeficiency virus 1, isolate 584.000 063
[10] = tested on: Human immunodeficiency virus; assay: Antiviral activity against HIV isolate 584.000 066 by replication assay; assay type: functional, organism-based; details: Human immunodeficiency virus 1, isolate 584.000 066
[11] = tested on: Human immunodeficiency virus; assay: Antiviral activity against HIV isolate 584.000.098 by replication assay; assay type: functional, organism-based; details: Human immunodeficiency virus 1, isolate 584.000.098
[12] = tested on: Human immunodeficiency virus; assay: Antiviral activity against HIV isolate 584.000 220 by replication assay; assay type: functional, organism-based; details: Human immunodeficiency virus 1, isolate 584.000 220
[13] = tested on: Human immunodeficiency virus; assay: Antiviral activity against HIV isolate 584.000 227 by replication assay; assay type: functional, organism-based; details: Human immunodeficiency virus 1, isolate 584.000 227
[14] = tested on: Human immunodeficiency virus; assay: Antiviral activity against HIV isolate 589.000 033 by replication assay; assay type: functional, organism-based; details: Human immunodeficiency virus 1, isolate 589.000 033
[15] = tested on: Human immunodeficiency virus; assay: Antiviral activity against HIV isolate 584.000 058 by replication assay; assay type: functional, organism-based; details: Human immunodeficiency virus 1, isolate 584.000 058

| Compound | IC50 [1] [nM] | IC50 [3] [nM] | CC50 at 72 h [2] [µM] | also measured |
| --- | --- | --- | --- | --- |
| CC1CN(C(=O)c2ccccc2)CCN1C(=O)C(=O)c1ccc(-c2cnn(C)c2)cc1 (racemic) | 110 | – | > 40 | – |
| C[C@@H]1CN(C(=O)c2ccccc2)CCN1C(=O)C(=O)c1ccc(-n2cccn2)cc1 | 1200 | > 7500 | > 40 | – |
| C[C@@H]1CN(C(=O)c2ccccc2)CCN1C(=O)C(=O)c1ccc(-c2cscn2)cc1 | 420 | – | > 40 | – |
| C[C@@H]1CN(C(=O)c2ccccc2)CCN1C(=O)C(=O)c1ccc(-c2ncccc2F)cc1 | 2000 | – | > 40 | – |
| C[C@@H]1CN(C(=O)c2ccccc2)CCN1S(=O)(=O)c1ccc(-c2ccccn2)s1 | 5400 | – | > 40 | – |
| CC1CN(C(=O)c2ccccc2)CCN1C(=O)C(=O)c1ccc(-c2cc(N)ncn2)cc1 (racemic) | 1400 | – | > 40 | – |
| C[C@@H]1CN(C(=O)c2ccccc2)CCN1C(=O)C(=O)c1ccc(-c2cnco2)c(Cl)c1 | < 5 | 236 | > 40 | – |
| C[C@@H]1CN(C(=O)c2ccccc2)CCN1C(=O)C(=O)c1ccc(N2CCOC2=O)cc1 | 12000 | > 10000 | > 40 | – |
| CC(=O)c1ccc(-c2ccc(C(=O)C(=O)N3CCN(C(=O)c4ccccc4)C[C@H]3C)cc2)s1 | 1600 | – | > 40 | – |
| Cc1ccc(-c2ccc(C(=O)C(=O)N3CCN(C(=O)c4ccccc4)C[C@H]3C)cc2)o1 | 2800 | > 10000 | > 40 | – |
| C[C@@H]1CN(C(=O)c2ccccc2)CCN1C(=O)C(=O)c1ccc(-c2cncs2)cc1 | 320 | – | > 40 | – |
| COc1cnc(-n2ccnn2)c2[nH]cc(S(=O)(=O)N3CCN(C(=O)c4ccccc4)C[C@H]3C)c12 | 7 | 215 | > 40 | – |
| C[C@@H]1CN(C(=O)c2ccccc2)CCN1S(=O)(=O)c1ccc(-c2cnco2)s1 | 1200 | – | > 40 | – |
| C[C@@H]1CN(C(=O)c2ccccc2)CCN1C(=O)C(=O)c1ccc(-c2ccccn2)s1 | 13000 | – | > 40 | – |
| C[C@@H]1CN(C(=O)c2ccccc2)CCN1C(=O)C(=O)c1ccc(-c2ccsc2)cc1 | 540 | – | > 40 | – |
| COc1cc(C(=O)C(=O)N2CCN(C(=O)c3ccccc3)C[C@H]2C)ccc1-c1cc(C)no1 | 830 | > 10000 | > 40 | – |
| C[C@@H]1CN(C(=O)c2ccccc2)CCN1C(=O)C(=O)c1ccc(-c2cccs2)cc1 | 440 | – | > 40 | – |
| COc1cc(C(=O)C(=O)N2CCN(C(=O)c3ccccc3)C[C@H]2C)ccc1-c1cnco1 | 50 | 780 | > 40 | – |
| CC1CN(C(=O)c2ccccc2)CCN1C(=O)C(=O)c1ccc(-n2cncn2)cc1 (racemic) | 940 | > 10000 | > 40 | – |
| C[C@@H]1CN(C(=O)c2ccccc2)CCN1C(=O)C(=O)c1cccc(-c2ccccn2)c1 | 23000 | – | > 40 | – |
| Cc1cc(-c2ccc(C(=O)C(=O)N3CCN(C(=O)c4ccccc4)C[C@H]3C)cc2F)on1 | 130 | > 10000 | > 40 | – |
| CC(=O)c1cc(-c2ccc(C(=O)C(=O)N3CCN(C(=O)c4ccccc4)CC3C)cc2)cs1 (racemic) | 910 | – | > 40 | – |
| C[C@@H]1CN(C(=O)c2ccccc2)CCN1C(=O)C(=O)c1ccc(-c2ccncc2)cc1 | 2500 | – | > 40 | – |
| C[C@@H]1CN(C(=O)c2ccccc2)CCN1C(=O)C(=O)c1ccc(-c2cnco2)cc1 | 250 | – | > 40 | – |
| CC1CN(C(=O)c2ccccc2)CCN1C(=O)C(=O)c1ccc(-n2nccn2)cc1 (racemic) | 870 | 6200 | > 40 | – |
| C[C@@H]1CN(C(=O)c2ccccc2)CCN1C(=O)C(=O)c1ccc(-c2nccs2)cc1 | 630 | > 10000 | > 40 | – |
| C[C@@H]1CN(C(=O)c2ccccc2)CCN1C(=O)C(=O)c1ccc(N2CCCC2)cc1 | 6700 | > 10000 | > 40 | – |
| COc1ncc(OC)c2c(C(=O)C(=O)N3CCN(C(=O)c4ccccc4)CC3)c[nH]c12 | 26 | 2400 | > 40 | IC50 [4]: > 10 µM; IC50 [5]: 30 nM; IC50 [6]: 0.24 µM; IC50 [7]: 7.13 µM; IC50 [8]: 14 nM; IC50 [9]: 17 nM; IC50 [10]: 11 nM; IC50 [11]: 425 nM; IC50 [12]: 4 nM; IC50 [13]: 22 nM; IC50 [14]: 34 nM; IC50 [15]: 60 nM |

The next lines start with results.

| IC50 [1] [nM] | IC50 [3] [nM] | Compound | CC50 at 72 h [2] [µM] | also measured |
| --- | --- | --- | --- | --- |
| 5400 | – | Cc1nc(-c2ccc(C(=O)C(=O)N3CCN(C(=O)c4ccccc4)C[C@H]3C)cc2)cs1 | > 40 | – |
| 330 | > 10000 | Cc1cc(-c2ccc(C(=O)C(=O)N3CCN(C(=O)c4ccccc4)C[C@H]3C)cc2)on1 | > 40 | – |
| 1100 | > 10000 | Cc1cc(-c2cc[nH]n2)ccc1C(=O)C(=O)N1CCN(C(=O)c2ccccc2)C[C@H]1C | > 40 | – |
| 1000 | > 10000 | C[C@@H]1CN(C(=O)c2ccccc2)CCN1C(=O)C(=O)c1ccc(-c2cc[nH]n2)nc1 | > 40 | – |
| 78 | 5900 | C[C@@H]1CN(C(=O)c2ccccc2)CCN1C(=O)C(=O)c1ccc(-c2cc[nH]n2)cc1N | > 40 | – |
| < 5 | 230 | COc1cc(-c2cc(C)no2)ccc1C(=O)C(=O)N1CCN(C(=O)c2ccccc2)C[C@H]1C | > 40 | IC50 [4]: > 10 µM; IC50 [5]: 13 nM; IC50 [6]: 8.97 µM; IC50 [7]: 3.51 µM; IC50 [8]: 17 nM; IC50 [9]: 25 nM; IC50 [10]: 273 nM; IC50 [11]: 301 nM; IC50 [12]: 3 nM; IC50 [13]: 1820 nM; IC50 [14]: 11 nM; IC50 [15]: 22 nM |
| 46 | 1100 | C[C@@H]1CN(C(=O)c2ccccc2)CCN1C(=O)C(=O)c1ccc(-c2cc[nH]n2)cc1F | > 40 | – |
| 250 | 4600 | C[C@@H]1CN(C(=O)c2ccccc2)CCN1C(=O)C(=O)c1ccc(-c2ccn[nH]2)cc1Cl | > 40 | – |
| 1800 | – | CC1CN(C(=O)c2ccccc2)CCN1C(=O)C(=O)c1ccc(-c2ccn(C)n2)cc1 (racemic) | > 40 | – |
| > 10000 | – | CNc1cc(-c2cc[nH]n2)ccc1C(=O)C(=O)N1CCN(C(=O)c2ccccc2)C[C@H]1C | > 40 | – |
| 56 | 2500 | COc1cc(C(=O)C(=O)N2CCN(C(=O)c3ccccc3)C[C@H]2C)ccc1-c1cc[nH]n1 | > 40 | – |
| 7300 | > 10000 | Cc1cc(-c2ccc(C(=O)C(=O)N3CCN(C(=O)c4ccccc4)C[C@H]3C)c(O)c2)on1 | > 40 | – |
| 2200 | > 10000 | C[C@@H]1CN(C(=O)c2ccccc2)CCN1C(=O)C(=O)c1ccc(-c2cc[nH]n2)cc1O | > 40 | – |
| < 5 | 560 | COc1cc(-c2ccn[nH]2)ccc1C(=O)C(=O)N1CCN(C(=O)c2ccccc2)C[C@H]1C | > 40 | – |
| 160 | 2400 | CC1CN(C(=O)c2ccccc2)CCN1C(=O)C(=O)c1ccc(-c2cc[nH]n2)cc1 (racemic) | > 40 | – |
| 35 | 680 | Cc1cc(C(=O)C(=O)N2CCN(C(=O)c3ccccc3)C[C@H]2C)ccc1-c1cc[nH]n1 | > 40 | – |
| 8 | 930 | COc1ccnc2[nH]cc(C(=O)C(=O)N3CCN(C(=O)c4ccccc4)C[C@H]3C)c12 | > 40 | IC50 [4]: > 10 µM; IC50 [5]: 29 nM; IC50 [6]: 8.02 µM; IC50 [7]: 5.53 µM; IC50 [8]: 24 nM; IC50 [9]: 46 nM; IC50 [10]: 190 nM; IC50 [11]: 394 nM; IC50 [12]: 5 nM; IC50 [13]: 423 nM; IC50 [14]: 27 nM; IC50 [15]: 38 nM |
